Read-outs that look alike come from different tables or passages of the source.
Key:
[1] = acid hydrolysis also observed; ref Stariat et al., 2009; cited from earlier work
[2] = system: human α1-acid glycoprotein; experiment: binding to human α1-acid glycoprotein solution by ultrafiltration; type: in vitro ADME; conditions: human α1-acid glycoprotein (0.1%) in PBS, 500 ng/mL, n = 3
Outline: (§1)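 Test compound was spiked to a final 500 ng/mL into 4% human serum albumin or 0.1% human α1-acid glycoprotein in PBS. Samples were incubated 1 h at 37 °C, then ultrafiltered through a 30 kDa cutoff device for 20 min at 13,000 g. Total and filtrate concentrations were measured by LC-MS/MS. %bound = 100×(Ctotal−Cfree)/Ctotal, with the filtrate corrected for membrane adsorption using recovery from water. n = 3.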

[3] = system: human plasma proteins; experiment: plasma binding by ultrafiltration; type: in vitro ADME
Outline: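 Pooled human plasma was spiked with test compound in DMSO to a final 500 ng/mL; preliminary runs also used 31.25 and 3.9 ng/mL. After 1 h at 37 °C, plasma was ultrafiltered (30 kDa cutoff, 20 min, 13,000 g). Total plasma and ultrafiltrate levels were measured by LC-MS/MS. %bound = 100×(Ctotal−Cfree)/Ctotal, corrected for membrane adsorption via recovery from water. n = 3.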

[4] = stability in plasma; type: in vitro ADME, human; conditions: for Measured concentration: n = 3
Outline: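 Human plasma was spiked at 100 and 500 ng/mL and kept at room temperature or on ice for up to 24 h; percent remaining was taken versus freshly prepared samples. For quantitation, 50 µL plasma plus internal standard and EDTA underwent acetonitrile precipitation and centrifugation, then LC-MS/MS in SRM mode. Calibration spanned 3.9–500 ng/mL, fitted with 1/concentration weighting.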

[5] = system: human plasma proteins; experiment: plasma binding by ultracentrifugation; type: in vitro ADME; conditions: 500 ng/mL, n = 3
Outline: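 Pooled human plasma was spiked with test compound in DMSO (final 500 ng/mL) and incubated 1 h at 37 °C. It was then spun at 50,000 rpm in a fixed-angle rotor for 10 h at 20 °C. The supernatant gave free and whole plasma gave total concentration, both by LC-MS/MS. %bound = 100×(Ctotal−Cfree)/Ctotal. n = 3.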

[6] = target: human serum albumin (Homo sapiens, UniProt P02768); experiment: binding to human serum albumin solution by ultrafiltration; type: in vitro ADME; conditions: human serum albumin (4%) in PBS, 500 ng/mL, n = 3
Sequence of human serum albumin (P02768 25-609): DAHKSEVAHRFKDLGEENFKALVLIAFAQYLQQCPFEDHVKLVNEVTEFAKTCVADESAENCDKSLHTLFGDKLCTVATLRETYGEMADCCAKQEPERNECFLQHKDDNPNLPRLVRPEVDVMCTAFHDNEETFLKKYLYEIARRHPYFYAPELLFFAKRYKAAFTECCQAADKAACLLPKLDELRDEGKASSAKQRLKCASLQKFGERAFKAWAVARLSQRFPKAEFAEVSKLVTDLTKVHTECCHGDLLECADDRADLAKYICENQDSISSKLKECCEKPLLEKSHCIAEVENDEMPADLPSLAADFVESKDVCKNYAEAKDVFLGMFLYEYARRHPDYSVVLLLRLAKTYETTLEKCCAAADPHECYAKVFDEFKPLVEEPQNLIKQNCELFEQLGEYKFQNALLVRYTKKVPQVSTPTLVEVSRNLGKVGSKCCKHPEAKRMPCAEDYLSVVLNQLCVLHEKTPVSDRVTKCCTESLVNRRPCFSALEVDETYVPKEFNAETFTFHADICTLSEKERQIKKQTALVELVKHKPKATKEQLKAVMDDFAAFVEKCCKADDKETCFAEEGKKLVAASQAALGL
Outline: as §1

[7] = stability in different solvents; type: physicochemical
Outline: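 Remaining amount was quantified by LC-MS/MS: C18 gradient with 0.1% formic acid, positive ESI, SRM m/z 235.2/178.0, 2-amino-6-bromobenzothiazole internal standard.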

[8] = human plasma, long term (30 days at −80 °C), nominal 3.9 ng/mL
[9] = human plasma, long term (30 days at −80 °C), nominal 31.3 ng/mL
[10] = human plasma, long term (30 days at −80 °C), nominal 500.0 ng/mL
[11] = human plasma, short-term (2 h on ice), nominal 31.3 ng/mL
[12] = human plasma, short-term (2 h on ice), nominal 500.0 ng/mL
[13] = human plasma, three freeze–thaw cycles, nominal 3.9 ng/mL
[14] = human plasma, three freeze–thaw cycles, nominal 500.0 ng/mL
[15] = processed human plasma samples, autosampler for 24 h, nominal 3.9 ng/mL
[16] = processed human plasma samples, autosampler for 24 h, nominal 31.3 ng/mL
[17] = processed human plasma samples, autosampler for 24 h, nominal 500.0 ng/mL

For `CN(C)C(=S)NN=C(c1ccccn1)c1ccccn1` [Dp44mT, di-2-pyridylketone-4,4-dimethyl-3-thiosemicarbazone], the “stability in acidic buffer” value [1] is given as “also observed”.

In the case of `CC(=NNC(=S)N1CCC1)c1ccccn1` [ZMC1, azetidinecarbothioic acid, [1-(2-pyridinyl)ethylidene] hydrazide], the “Percentage of bound drug by ultrafiltration” value [2] is reported as 34.9, the “Percentage of bound drug by ultrafiltration” value ([3]; human plasma, 500 ng/mL, n = 3) is reported as 98.8 and the “concentration of free ZMC1 in ultrafiltrate or ultracentrifugation supernatant” value ([3]; plasma spiked at 31.25 and 3.9 ng/mL) is reported as “below the detection limit”. For the same compound, the degraded in plasma ([4]; 100 ng/mL, room temperature, over 24 h, vs freshly prepared samples) was > 40%, the stability in plasma ([4]; 500 ng/mL, room temperature, up to 24 h) was “stable” and the Bias [4, 8] was −0.01%. It also gave a Measured concentration [4, 8] of 3.9 ng/mL, a Bias [4, 9] of −2.9% and a Measured concentration [4, 9] of 30.3 ng/mL. For the same compound, the Bias [4, 10] was 3.2%, the Measured concentration [4, 10] was 516.4 ng/mL and the Bias ([4]; human plasma, short-term (2 h on ice), nominal 3.9 ng/mL) was −0.4%. The Bias [4, 11] was −7.0%, the Measured concentration [4, 11] was 29.0 ng/mL and the Bias [4, 12] was −1.3%. For the same compound, the Measured concentration [4, 12] was 493.9 ng/mL, the Bias [4, 13] was 4.8% and the Measured concentration [4, 13] was 4.1 ng/mL. The Bias ([4]; human plasma, three freeze–thaw cycles, nominal 31.3 ng/mL) was −10.4%, the Bias [4, 14] was 10.6% and the Measured concentration [4, 14] was 553.1 ng/mL. For the same compound, the Bias [4, 15] was 4.0%, the Measured concentration [4, 15] was 4.1 ng/mL and the Bias [4, 16] was 13.0%. The Measured concentration [4, 16] was 35.4 ng/mL, the Bias [4, 17] was 10.0% and the Measured concentration [4, 17] was 550.7 ng/mL. The “stability of plasma samples under storage conditions” value ([4]; −80 °C for 1 month, 4 °C for 2 h, three freeze–thaw cycles, 24 h in autosampler) was “stable”, the “Percentage of bound drug by ultracentifugation” value [5] was 97.5 and the “Percentage of bound drug by ultrafiltration” value [6] was 98.4. For the same compound, the “stability in acidic buffer” value ([7]; 0.1 M HCl, 500 ng/mL, hydrolysis of thiosemicarbazone bond) was “quickly degraded”, the “stability in PBS” value ([7]; PBS pH 7.2, 500 ng/mL, 24 h at 4 °C, 37 °C and room temperature) was “stable without degradation” and the “stability in solvent acetonitrile” value ([7]; acetonitrile–water 80:20 v/v, 500 ng/mL, 24 h at 4 °C, 37 °C and room temperature) was “stable without degradation”. The “stability in neutral buffer” value ([7]; preliminary stability studies) was “good stability”.
